EBI2 block: blocks human EBI2 receptor beta-arrestin signaling | P32249 | EBI2 beta-arrestin recruitment, luminescence, 7a,25-OHC stimulated | inhibition, % at 5 µM | 360,000 tested, 0.81% active; in the data active = inhibition above about 38%;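 also: enzyme fragment complementation signal reports receptor beta-arrestin coupling in cells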
CCR6 antag: blocks CCL20-driven beta-arrestin recruitment at human CCR6. P51684. CHO-K1 CCR6 PathHunter beta-arrestin, luminescence, CCL20-stimulated. inhibition, % at 20 µM. 340,000 tested, 0.49% active. AID 493098;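 active = compounds whose inhibition of the agonist-driven luminescence signal at 20 µM reaches about 50%, limit read from the data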;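 also: cells stimulated with CCL20 at 14 nM final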
CXCR6 inh: inhibitors of human CXCR6 receptor. CHO-K1 PathHunter CXCR6 beta-arrestin, luminescence. O00574. 360,000 tested, 0.36% active. AID 602244. inhibition, % at 20 µM; in the data active = inhibition above about 34%, passing the limit was not always enough;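 also: antagonist mode with CXCL16 agonist at 10 nM final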
APJ antag: APJ receptor antagonism | P35414 | CHO-K1 APJ beta-arrestin complementation, luminescence | inhibition, % at 20 µM | 330,000 tested, 0.32% active | AID 2521;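 active = inhibition above about 40% at 20 µM, limit read from the data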;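 also: cells challenged with 10 nM apelin-13 agonist together with compound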
Target sequence (P35414 whole entry, looked up): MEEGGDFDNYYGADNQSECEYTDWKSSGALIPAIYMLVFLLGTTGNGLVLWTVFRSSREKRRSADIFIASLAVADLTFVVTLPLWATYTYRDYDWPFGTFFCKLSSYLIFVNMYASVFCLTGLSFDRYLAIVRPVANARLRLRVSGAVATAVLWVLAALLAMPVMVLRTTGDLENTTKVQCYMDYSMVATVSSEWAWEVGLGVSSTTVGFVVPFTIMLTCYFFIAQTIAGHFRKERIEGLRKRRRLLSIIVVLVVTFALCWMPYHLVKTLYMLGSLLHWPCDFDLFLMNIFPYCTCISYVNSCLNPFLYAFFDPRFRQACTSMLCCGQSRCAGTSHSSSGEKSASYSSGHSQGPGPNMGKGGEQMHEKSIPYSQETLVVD
APJ ag: agonists of human APJ apelin receptor | activation, % at 20 µM | CHO-K1 APJ PathHunter beta-arrestin, luminescence; 0% DMSO wells, 100% apelin | 330,000 tested, 0.11% active | P35414;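 active = activation more than six SD over the plate average, tested at 20 µM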
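Material: engineered CHO-K1 APJ arrestin reporter cells; amount: 1000 CHO-K1 reporter cells seeded per well; incubation: compound stimulation 90 min at 25 °C, detection 60 min; signal: luminescent beta-gal fragment complementation, chemiluminescent substrate; read-out basis: APJ agonist activity; controls: DMSO-only wells as negative, 10 nM Apelin-13 as positive control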
B2AR ag: activates human beta-2 adrenergic receptor causing internalization; P07550; Am2.2-beta2AR cells, FAP receptor internalization, flow cytometry; response, % (test concentration not listed); 340,000 tested, 0.43% active; AID 504454;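 active = response above a set limit, near 3 SD of response in nonfluorescent compounds, cut at about 42% in these data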
EBI2 antag conf: EBI2 (human) antagonism, single concentration confirmation; inhibition, % at 5 µM; 2,400 tested, 29% active; EBI2 beta-arrestin luminescence, 7a,25-OHC antagonism; AID 651997; shares compounds with EBI2 block;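 active = inhibition of at least 50%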
EBI2 ag: EBI2 agonism counter-screen. shares compounds with EBI2 block. EBI2-expressing cells, agonist mode, luminescence, 60 min; 0% vehicle, 100% 7α,25-dihydroxycholesterol control. activation, % at 5 µM. 2,400 tested, under 10 active;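 active = activation of at least 50%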
bGal cs: inhibits E. coli beta-galactosidase, counter-screen for EBI2 antagonists | shares compounds with EBI2 block | purified beta-galactosidase, luminescent Galacton Star, 15 min | inhibition, % at 5 µM | 2,400 tested, 1% active | AID 652176;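 active = replicate-average signal at least 3 plate SD below neutral wells, shown as high inhibition, flagging enzyme-inhibiting false positives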;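 also: higher means stronger loss of beta-gal luminescence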
Of the large screens only hits and unclear results are named; the others gave an inactive call (follow-up assays come after a bar, where shown). Shown are actives, neighbours in structure and some others; about 1.8% of the full set was active somewhere.

Cc1ncc(C(=O)O)n1C(C)c1ccccc1 (stereo not drawn)	none (no result: CCR6 antag, APJ antag, APJ ag, B2AR ag)
O=C(c1ccc(F)c([N+](=O)[O-])c1)N1CC2CC(C1)c1cccc(=O)n1C2 (stereo not drawn)	none
CC1C(=O)OC2CCN3CC4OC4(COC(=O)C(C)(O)C1(C)O)C23 (stereo not drawn)	none (no result: APJ antag, APJ ag)
COc1cc2c(cc1OC)C13CCN4CC5=CCOC(CC(=O)O)C(C5CC41)C3N2 (stereo not drawn)	none (no result: APJ antag, APJ ag)
CCOC(=O)c1cncn1[C@@H](C)c1ccccc1	EBI2 block 56 | EBI2 antag conf inactive | EBI2 ag inactive | bGal cs inactive
